Measurements from publication PMC4306527 (Journal of medicinal chemistry, 2014).
“And” between values parts separate entries of the source, which are not always exact repeats. Identical values can stand only once.

Key:
rats [1] = settings: sc, data published previously; cited from earlier work
hCB2 receptor = hCB2 receptor (Homo sapiens, UniProt P34972); experiment: Radioligand competition binding, human CB2 in HEK293 membranes, [3H]CP-55,940
mCB2 receptor = mCB2 receptor (Mus musculus, UniProt P47936); experiment: Radioligand competition binding, mouse CB2 in HEK293 membranes, [3H]CP-55,940
[2] = molecular target: rCB1 receptor (rat brain membranes) (Rattus norvegicus, UniProt P20272); experiment: Radioligand competition binding, rat brain CB1, [3H]CP-55,940
rats [3] = experiment: Hypothermia testing in rats; format: in vivo, rat
Method in brief: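 Female Sprague–Dawley rats (250–350 g, n = 6/group), reused with ≥5 days between sessions. Test compound was dissolved in 20% ethanol/20% alkamuls/60% saline, then diluted with saline. Temperature was taken by a thermistor probe at 6 cm depth in minimally restrained, isolated rats. Two baselines 15 min apart; injected after the second; read every 30 min to 3 h, then hourly to 6 h. ED50 = dose lowering temperature 3 °C.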

male CD-1 mice = experiment: Tail-flick withdrawal; format: in vivo, mouse; settings: 0.3 and 1.0 mg/kg ip, descending phase 180 and 360 min
mouse plasma esterases = experiment: In vitro plasma stability toward mouse plasma esterases; format: in vitro ADME; settings: 200 μM in mouse plasma, 37 °C; Stable = no observable hydrolysis within 5 h
Method in brief: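 Test compound at 200 μM in mouse plasma, incubated at 37 °C with 100 rpm shaking. Samples taken at various time points were diluted 1:4 in acetonitrile and centrifuged to remove protein. Supernatant was analysed by HPLC on a C18 column. Half-life came from an exponential decay fit.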

Sequence of rCB1 receptor (rat brain membranes) (P20272 whole entry): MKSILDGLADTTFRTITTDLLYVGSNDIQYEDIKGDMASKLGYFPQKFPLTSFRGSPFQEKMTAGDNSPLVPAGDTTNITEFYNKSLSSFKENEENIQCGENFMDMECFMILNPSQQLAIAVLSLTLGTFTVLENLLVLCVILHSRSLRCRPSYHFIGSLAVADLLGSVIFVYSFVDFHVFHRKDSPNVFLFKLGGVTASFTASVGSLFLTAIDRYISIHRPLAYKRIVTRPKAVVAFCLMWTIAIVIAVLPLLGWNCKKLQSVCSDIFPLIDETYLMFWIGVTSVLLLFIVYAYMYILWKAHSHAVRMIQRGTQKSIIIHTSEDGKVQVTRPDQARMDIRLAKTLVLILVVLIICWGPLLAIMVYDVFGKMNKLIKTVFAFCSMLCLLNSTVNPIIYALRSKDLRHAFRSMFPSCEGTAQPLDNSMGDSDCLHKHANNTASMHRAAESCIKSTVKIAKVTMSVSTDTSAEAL
Sequence of hCB2 receptor (P34972 whole entry): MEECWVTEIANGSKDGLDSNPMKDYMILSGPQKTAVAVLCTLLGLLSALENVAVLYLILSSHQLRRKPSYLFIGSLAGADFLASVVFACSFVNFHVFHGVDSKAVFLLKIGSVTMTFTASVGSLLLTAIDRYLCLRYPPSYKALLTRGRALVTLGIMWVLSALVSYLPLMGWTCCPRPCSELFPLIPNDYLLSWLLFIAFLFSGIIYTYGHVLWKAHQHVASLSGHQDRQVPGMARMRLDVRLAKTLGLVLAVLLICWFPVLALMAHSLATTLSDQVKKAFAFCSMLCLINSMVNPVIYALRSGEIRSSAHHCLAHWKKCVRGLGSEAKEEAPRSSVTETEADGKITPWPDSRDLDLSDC
Sequence of mCB2 receptor (P47936 whole entry): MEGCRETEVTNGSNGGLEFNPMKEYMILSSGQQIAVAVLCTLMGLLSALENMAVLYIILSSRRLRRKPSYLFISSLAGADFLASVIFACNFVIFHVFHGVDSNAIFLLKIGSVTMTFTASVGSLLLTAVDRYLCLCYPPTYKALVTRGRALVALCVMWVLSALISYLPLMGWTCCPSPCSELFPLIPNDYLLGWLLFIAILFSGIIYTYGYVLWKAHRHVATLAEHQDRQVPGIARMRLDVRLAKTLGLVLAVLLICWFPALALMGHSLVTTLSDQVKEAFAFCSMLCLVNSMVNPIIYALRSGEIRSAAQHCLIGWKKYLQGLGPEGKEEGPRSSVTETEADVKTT

CCCCCCC(C)(C)c1cc(O)c2c(c1)OC(C)(C)[C@@H]1CC=C(C)C[C@@H]21 [(−)-Δ^8-THC-DMH, (−)-Δ^8-THC-dimethylheptyl]
ED50 (dose required to reduce temperature by 3 °C) (rats [1]): 0.29 mg/kg

CCOC(=O)C(C)(C)c1cc(O)c2c(c1)OC(C)(C)[C@@H]1CC=C(C)C[C@@H]21 [Compound 8b, 2-[(6aR,10aR)-6a,7,10,10a-Tetrahydro-1-hydroxy-6,6,9-trimethyl-6H-dibenzo[b,d]pyran-3-yl]-2-methyl-propanoic Acid Ethyl Ester]
fold higher binding affinity for hCB2 compared to (−)-Δ^8-THC (hCB2 receptor): 24 fold
fold higher binding affinity for mCB2 compared to (−)-Δ^8-THC (mCB2 receptor): 78 fold

CC1=CC[C@@H]2[C@@H](C1)c1c(O)cc(C(C)(C)C(=O)OCCCCn3ccnc3)cc1OC2(C)C [Compound 9d, 2-[(6aR,10aR)-6a,7,10,10a-Tetrahydro-1-hydroxy-6,6,9-trimethyl-6H-dibenzo[b,d]pyran-3-yl]-2-methyl-propanoic Acid 4-(1H-Imidazol-1-yl)butyl Ester]
fold reduction of CB1 affinity relative to 10b [2]: ~ 8 fold

CC1=CC[C@@H]2[C@@H](C1)c1c(O)cc(C(C)(C)C(=O)OCCCC#N)cc1OC2(C)C [Compound 10a, 2-[(6aR,10aR)-6a,7,10,10a-Tetrahydro-1-hydroxy-6,6,9-trimethyl-6H-dibenzo[b,d]pyran-3-yl]-2-methyl-propanoic Acid 3-Cyano-propyl Ester]
reduction of body temperature (rats [3]; 0.1 mg/kg sc, from average baseline of 37.8 ± 0.1 °C): 4.5 ± 0.5 °C
fold more potent than (−)-Δ^8-THC-DMH and/or 2b (rats [3]; hypothermia): 8–10 fold and 10 fold
offset of the analgesia effect compared to 2b (male CD-1 mice): significantly faster

CCCCCNC(=O)C(C)(C)c1cc(O)c2c(c1)OC(C)(C)[C@@H]1CC=C(C)C[C@@H]21 [Compound 18, 2-[(6aR,10aR)-6a,7,10,10a-Tetrahydro-1-hydroxy-6,6,9-trimethyl-6H-dibenzo[b,d]pyran-3-yl]-2-methyl-N-pentylpropanamide]
mouse plasma t1/2 (mouse plasma esterases): Stable ^e
